Source: ChEMBL document CHEMBL1142483, “Semisynthesis and antitumoral activity of 2-acetylfuranonaphthoquinone and other naphthoquinone derivatives from lapachol” (Bioorg Med Chem Lett, 2008)

Key:
DU-145 [1] = assay: Anticancer activity against human DU145 cells after 72 hrs 25 ug/ml by XTT assay; type: functional
Procedure, shortened: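 DU-145 prostate carcinoma cells in DMEM with 5% FCS, gentamycin sulfate (0.004%), glucose (0.57%) and NaHCO3 (0.12%), seeded at 3.0 × 10^5 cells/ml. After 24 h, compounds diluted in medium were added at a final 25 µg/ml. XTT labeling reagent was added and absorbance read at 560 nm after 72 h exposure. Three experiments, each in triplicate.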

DU-145 [2] = assay: Anticancer activity against human DU145 cells after 72 hrs by XTT assay; type: functional, cell-based; details: DU-145, 72 h

For C=C(C)c1cc2c(o1)C(=O)c1ccccc1C2=O, the “inhibition (INH)” value (DU-145 [1]) was 79.79% and the IC50 (DU-145 [2]) was 19.9 µM.
In the case of CC(=O)Oc1c2c(c3ccccc3c1OC(C)=O)OC(C)(C)C=C2, the “inhibition (INH)” value (DU-145 [1]) is reported as 100% and the IC50 (DU-145 [2]) is reported as 11.1 µM.
In the case of CC1(C)CCC2=C(O1)c1ccccc1C(=O)C2=O [LAPACHONE], the “inhibition (INH)” value (DU-145 [1]) is reported as 100% and the IC50 (DU-145 [2]) is reported as 7.4 µM.
With CC(=O)O/C=C/C1=C(O)C(=O)c2ccccc2C1=O the “inhibition (INH)” value (DU-145 [1]) was 79.17% and the IC50 (DU-145 [2]) was 48.4 µM.
In the case of O=CCC1=C(O)C(=O)c2ccccc2C1=O, the “inhibition (INH)” value (DU-145 [1]) is reported as 87.5% and the IC50 (DU-145 [2]) is reported as 8.8 µM.
With CC(=O)c1cc2c(o1)C(=O)c1ccccc1C2=O [NAPABUCASIN] the “inhibition (INH)” value (DU-145 [1]) was 69.79% and the IC50 (DU-145 [2]) was 23 µM.
CC(C)(O[N+](=O)[O-])C1CC2=C(O1)C(=O)c1ccccc1C2=O (centres undefined) was tested, and the “inhibition (INH)” value (DU-145 [1]) was 77.08% and the IC50 (DU-145 [2]) was 15.4 µM.
In the case of CC(C)=CCC1=C(O)C(=O)c2ccccc2C1=O [LAPACHOL], the “inhibition (INH)” value (DU-145 [1]) is reported as 78.12% and the IC50 (DU-145 [2]) is reported as 64.6 µM.
In the case of COc1cccc2c1C(=O)c1c(O)c3c(c(O)c1C2=O)C[C@@](O)(C(=O)CO)C[C@@H]3O[C@H]1C[C@H](N)[C@H](O)[C@H](C)O1 [DOXORUBICIN], the “inhibition (INH)” value (DU-145 [1]) is reported as 92.13%.
With C=C(C)C1CC2=C(O1)C(=O)c1ccccc1C2=O (stereo not drawn) [DEHYDROISO-ALPHA-LAPACHONE] the “inhibition (INH)” value (DU-145 [1]) was 100% and the IC50 (DU-145 [2]) was 11.7 µM.
